Compound activity: PubChem, several laboratories
Only some compounds are listed: those with a hit (about 4% of all), similar ones and a draw of the others.
GRIN3A LBD mod – NR3A (human) ligand-binding domain modulation; AID 1259313; 340,000 compounds, 2.5% hits; Tm shift relative to glycine control, % at 25 µM; NR3A LBD differential scanning fluorimetry, Tm shift; 0% = protein alone, 100% = glycine-bound protein;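 active means melting temperature shift of at least 10% of the positive control shift, at one fixed dose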
Arr AP2 block – inhibitors of human beta-arrestin and AP2 interaction; inhibition, % at 10 µM; FITC-arrestin peptide / GST-AP2 beads, flow cytometry; AP2 beta2 appendage carries R879A mutation; AID 504490; 340,000 compounds, 0.31% hits;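 active means inhibition above a set limit, near 3 SD of compounds lacking own fluorescence, cut at about 54% in these data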
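System: GST-AP2 R879A glutathione beads. Medium: PBS with 0.05% Tween 20 and 0.1% BSA. Also added: FITC-arrestin peptide, 50 nM. Incubation: 12 min plus 1 h, RT. Measured by: high-throughput flow cytometry of beads, ex 488, em 535 nm. Evaluation: percent drop in bead-associated FITC signal.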
SENP1 FRET inh – SENP1 (human) catalytic domain inhibition. Q9P0U3. inhibition, % at 10 µM. 360,000 compounds, 0.21% hits. recombinant SENP1 catalytic domain, CyPet-SUMO1-YPet FRET cleavage;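 active means inhibition at least 30% at 10 µM, raw YFP signal under a set limit, fluorescence ratio 0.5 to 1.5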
Target sequence (Q9P0U3 419-644 limits assumed): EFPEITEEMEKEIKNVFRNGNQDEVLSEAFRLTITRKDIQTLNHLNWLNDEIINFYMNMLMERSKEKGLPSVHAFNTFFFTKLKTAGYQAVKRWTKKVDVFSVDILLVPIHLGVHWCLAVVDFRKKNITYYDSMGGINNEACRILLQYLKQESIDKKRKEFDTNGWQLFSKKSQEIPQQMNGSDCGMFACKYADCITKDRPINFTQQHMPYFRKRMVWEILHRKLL
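system = hSENP1 catalytic domain, recombinant | reagent = SFCypet-SUMO1-SFYpet substrate at 25 nM | doses = one dose per compound, 10 µM, 0.5% DMSO | incubation = enzyme reaction for 50 min at room temperature, dark | measured by = FRET, CFP and YFP emission | controls = no-enzyme low, enzyme-DMSO high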
FAS-TE inh – blocks the thioesterase domain of human fatty acid synthase. recombinant FAS-TE, OMFH fluorogenic substrate, fluorescence endpoint. 360,000 compounds, 0.67% hits. P49327. inhibition, % at 15 µM;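 active means compounds whose normalised, plate-corrected inhibition of enzyme fluorescence in the single-dose primary screen is 50% or more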
hiPSC survival – hiPSC single-cell survival enhancement; survival enhancement, % at 20 µM; 360,000 compounds, 0.044% hits; ATPlite luminescence; 100% = ROCK inhibitor wells, 0% = DMSO; in the data active means survival enhancement above about 18%;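 further: cells exposed to compounds for 16 hours before the ATP read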
Cardio protect – myocardial damage modulation in H9c2 cells | H9c2 cardiomyocytes, H2O2 injury protection, ATPLite, 2 h | protection from H2O2 cell death, % at 20 µM | 360,000 compounds, 0.63% hits | AID 588492;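 active means compounds giving at least 50% protection of heart cells from peroxide-induced death in the single-dose screen, raw or plate-pattern-corrected value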
A number is an active result; – = inactive; · = no result shown.

SMILES	GRIN3A LBD mod	Arr AP2 block	SENP1 FRET inh	FAS-TE inh	hiPSC survival	Cardio protect
O=C(Nc1ccc2ccccc2c1)c1ccccc1O	20	–	–	–	–	–
Cc1ccc(NC(=O)c2ccccc2NS(=O)(=O)c2ccc(F)cc2)cc1S(=O)(=O)N1CCCCC1	28	–	–	–	–	–
Cc1ccc([C@H]2N[C@]3(CCCN(Cc4ccco4)C3=O)[C@H]3C(=O)N(C)C(=O)[C@@H]23)cc1	·	·	–	–	–	–
Cc1ccc(N=Nc2ccc(O)c(/C=N\NC(=O)c3ccc(N)cc3)c2)cc1C	–	–	–	–	–	56
Cc1ccc(S(=O)(=O)NC(=O)C2(C)CCN2C(=O)c2ccccc2)cc1 (stereo not drawn)	·	·	–	–	–	–
COc1ccc(N(C(=O)c2snc(C(N)=O)c2N)C(C(=O)NCc2ccccc2)c2ccc(O)cc2)cc1 (stereo not drawn)	–	–	–	–	–	–
Cc1ccc(S(=O)(=O)N2CCOC2CNC(=O)C(=O)NCCN(C)C)cc1 (stereo not drawn)	13	–	–	–	–	–
Cc1cccc(COCC(CC(C)C)N2CCN(C(=O)c3ccc(C(F)(F)F)cc3)CCC2=O)c1 (stereo not drawn)	–	–	–	–	–	–
COc1cccc(/C=N/NC(=O)CN2CC(c3ccccc3)CC2=O)c1O (stereo not drawn)	–	–	–	–	–	56
Clc1ccc2c(N/N=C/c3ccc(Br)cc3)ccnc2c1	33	–	–	–	–	–
O=C(Nc1ccccc1C(=O)O)c1cccc(S(=O)(=O)Nc2ccc(Br)cc2)c1	12	–	–	–	–	–
CNC(=O)C1CN(C(=O)c2nn(Cc3ccccc3)c(=O)c3ccccc23)c2ccccc2O1 (stereo not drawn)	·	·	–	–	–	–
O=[N+]([O-])c1[nH]cnc1/C=C/c1ccccc1	22	–	–	–	–	–
COc1ccc(OC)c(Nc2nc(N)nc(-c3cc4ccccc4o3)n2)c1	–	–	–	–	–	56.1
Cc1cc(Cl)ccc1N=c1ssnc1Cl	24	–	–	–	–	–
O=C(C(=O)N1CCC(Cc2ccccc2)CC1)c1ccccc1	·	·	–	·	·	·
CCC(=O)c1c[nH]c(C(=O)NCCCn2ccnc2)c1	12.2	–	–	–	–	–
O=C1CC(c2ccc(O)cc2)Oc2cc(O)cc(O)c21 (stereo not drawn)	–	–	–	–	–	–
Cc1ccc(NC(=O)COC(=O)c2c(-c3ccccc3)noc2C)cc1	–	–	–	–	–	–
Cc1ccc(S(=O)(=O)N(C)c2ccc(OC(C)C(=O)N(C)c3ccccc3)cc2)cc1 (stereo not drawn)	–	–	–	–	–	–
CC1C(=O)C(C)C(c2cc(Br)ccc2O)NC1c1cc(Br)ccc1O (stereo not drawn)	31.9	–	–	–	–	–
C[C@@H]1CN([C@H](C)CO)C(=O)CCCn2nncc2CO[C@H]1CN(C)C	·	·	–	–	–	–
Cc1ccc(S(=O)(=O)c2cc3c(=O)n4ccccc4nc3n(C)c2=N)cc1C	–	–	–	–	–	–
CCOC(=O)/C(=C\c1cn(C)c2ccccc12)[N+](=O)[O-]	34	–	–	–	–	–
COc1cc(C(=O)N2CCC2(C)C(=O)O)cc(OC)c1OC (stereo not drawn)	·	·	–	–	–	–
SMILES	GRIN3A LBD mod	Arr AP2 block	SENP1 FRET inh	FAS-TE inh	hiPSC survival	Cardio protect
C=CCC[C@H](Cc1ccc(F)cc1)C(=O)OC[C@@H](NC(=O)[C@@H](CC=C)CC(=O)N[C@@H](CO)Cc1ccccc1)C(C)(C)C	31	·	–	–	–	–
Cc1cc(C(=O)OCC(=O)NC2(C#N)CCCCC2)c(C)o1	–	–	–	–	–	–
Cc1noc(C)c1NC(=O)N(C)C[C@H]1OCc2cnnn2CCCC(=O)N([C@@H](C)CO)C[C@H]1C	·	·	–	–	–	–
S=C(Nc1ccc2cn[nH]c2c1)Nc1ccc(Cl)cc1Cl	13	–	–	–	–	–
CCc1sc(C(=O)Nc2ccc3nc(C)sc3c2)cc1C	–	–	–	–	–	–
CCN(CC)C(=O)CSc1nnc2nnc3cc(Cl)ccc3n12	–	–	–	–	–	–
